The source of these data is PubChem BioAssay AID504412 (Broad Institute, 2011).

The nature of this assay: inducers of mitochondrial cyt c release – biochemical, isolated mitochondria, cytochrome c ELISA, dry powder, orthogonal assay for A1 inhibitor project, confirmation (AID 504412). To be noted: CHL-1 A1-2A-BIM mitochondria, stronger effect = higher value. A digest of the protocol:
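measured by = human cytochrome c ELISA on supernatant, absorbance 450 nm, 540 nm correction | material = mitochondria isolated from A1-2A-BIM construct-expressing CHL-1 cells | read-out = supernatant cytochrome c level | timing = compound exposure of mitochondria 30 min at 30 °C | medium = trehalose AT buffer, pH 7.7, 80 mM KCl | control set = DMSO low, DMSO with tBid high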

SMILES strings stand for the structures. Calls of active or inactive are those of the source.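 Rule for the calls: active = activation of at least 10% at the 50 µM dose, scaled between neutral and positive controls; inactive = the rest.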

As to `Cn1c(=O)c([N+](=O)[O-])c(Cl)c2ccccc21`, the activation (at 50 µM) was 25.6% (active) and the activation (cytochrome c release, at 10 µM) is 10.1%.
